Compound activity deposited in PubChem by several laboratories.
ANO1 block = blocks the mouse calcium-activated chloride channel TMEM16A; AID 588511; HEK293 TMEM16A/YFP iodide influx fluorescence, ionomycin; normalized B-score (activity score, 25-100; higher = stronger inhibition) at 10 µM; 310,000 compounds, 1.2% hits; Q8BHY3;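 active means ratio plate-corrected score three or more library SD toward inhibition, starting fluorescence score within five deviations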;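 further: score derived from kinetic fluorescence span divided by baseline fluorescence per well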
TAAR1 ag = human TAAR1 agonism; activation, % at 3 µM; AID 624467; CHO RD-HGA16 TAAR1, Fluo-8 calcium fluorescence; vehicle wells 0%, saturating PEA agonist 100%; 360,000 compounds, 0.99% hits; Q96RJ0;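 active means activation above the mean activation of all test compounds in the run plus 3 SD, cut at about 38% in these data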
Target sequence (Q96RJ0 whole entry, looked up): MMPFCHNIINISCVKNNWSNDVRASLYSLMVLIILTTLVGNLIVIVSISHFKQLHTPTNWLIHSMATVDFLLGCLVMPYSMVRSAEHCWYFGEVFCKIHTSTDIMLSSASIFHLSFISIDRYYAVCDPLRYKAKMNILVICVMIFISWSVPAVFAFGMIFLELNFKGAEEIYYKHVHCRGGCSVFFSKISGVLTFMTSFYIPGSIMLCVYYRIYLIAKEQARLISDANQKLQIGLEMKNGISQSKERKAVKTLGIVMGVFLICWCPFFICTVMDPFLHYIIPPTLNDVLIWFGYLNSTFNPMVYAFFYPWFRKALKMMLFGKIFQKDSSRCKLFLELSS
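System: CHO-derived RD-HGA16 cells with stable Gα16 and human TAAR1 / Times: 17-24 h plating, Fluo-8 75 min 37 °C, 30 min RT / Technique: calcium-sensitive Fluo-8 signal, excitation 470-495, emission 515-575 nm / Measure: % activation relative to PEA EC100 response / Benchmarks: DMSO and PEA EC100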
CRFR2-BP ag = agonists of human CRF-binding protein/CRF-R2 receptor complex. HEK293 CRF-R2/CRF-BP, calcium dye fluorescence (FLIPR); percent of saturating CRF peptide response. activation, % at 13.2 µM. 350,000 compounds, 0.46% hits. AID 588473;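 active means activation of at least 50%, plus an integration ratio under a set limit after plate pattern correction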;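 further: plate controls were neutral control wells without compound for no effect and CRF at EC100 for full effect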
ANO1 activ = activates or potentiates the mouse TMEM16A chloride channel | HEK293 TMEM16A/YFP-H148Q/I152L, iodide quench fluorescence; stronger effect = lower value | B-score at 10 µM | 340,000 compounds, 0.3% hits | AID 623877;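 active means fluorescence-ratio B-score plate-corrected deviation score at least 3 library SD below zero, with starting fluorescence score within 5 deviations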;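 further: channel opened by trigger with iodide after compound preincubation; score built on the fluorescence ratio of max minus min over baseline; more negative score means more quench and so TMEM16A activation or potentiation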
CRFBP-R2 block = blocks CRF-induced signaling of the CRF-BP/CRF-R2 complex; HEK293 CRF-R2/CRF-BP, CRF-induced calcium fluorescence; 350,000 compounds, 0.59% hits; AID 588475; inhibition, % at 11.8 µM;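 active means inhibition of the ligand-induced calcium signal above about 50% at the single tested concentration, limit read from the data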
TAAR1 antag = antagonists of human TAAR1; Q96RJ0; CHO RD-HGA16 TAAR1, Fluo-8 calcium fluorescence, antagonist; inhibition, % at 3 µM; 360,000 compounds, 1.5% hits; AID 624466;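 active means inhibition above a per-plate cutoff, the mean inhibition of test compounds on that plate plus 3 SD, cut at about 49% in these data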;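 further: 0% = DMSO plus EC80 beta-PEA response and 100% = DMSO alone without agonist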
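Material: CHO RD-HGA16 cells bearing hTAAR1; compound dosing: one-point dosing, 3 µM nominal final; schedule: dye loading 75 min at 37 °C, then 30 min room temperature; measured by: calcium fluorescence with Fluo-8; control set: vehicle and agonist controls; replication: n of 1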
Starred values were filed as active, the others as inactive; i = inactive; . = no result given. Sampled rows, rich in hits. Any-hit rate of the full collection: about 3.9%.

SMILES | ANO1 block | TAAR1 ag | CRFR2-BP ag | ANO1 activ | CRFBP-R2 block | TAAR1 antag
O=C(Cn1cncn1)NCCCc1ccccc1 | i | 5.5 | 0.0 | i | 11.9 | -25.2
COC(=O)C1=C(C)N(Cc2ccccc2)C(=S)N[C@H]1c1cccc(C(F)(F)F)c1 | . | 5.6 | -0.7 | i | 4.6 | 55.6*
CCN(c1ccccc1)S(=O)(=O)c1ccc(OC)c(NC(=O)C2CCC2)c1 | . | 0.1 | 0.7 | i | 1.6 | -17.2
CC(C)NC(=O)COC(=O)c1ccccc1C(=O)c1ccccc1 | i | 0.3 | 1.2 | i | -6.2 | -3.9
CC(C)COC(=O)N(C)C[C@H]1OCc2cnnn2CCCC(=O)N([C@H](C)CO)C[C@@H]1C | . | 5.3 | -0.4 | . | -9.3 | 2.6
Cc1ccccc1NC(=O)CN1CCc2ccccc2C1 | i | 15.6 | -0.6 | i | -4.8 | -20.1
CCN(CC(=O)Nc1ccc(NC(C)=O)cc1)C(=O)CN1C(=O)C2CCCCC2C1=O (configuration not stated) | . | 6.1 | -1.8 | i | -3.6 | -4.6
COc1ccc(-c2c(C(=O)c3ccccc3)[nH]c(N)c2C(=O)NC2CC2)cc1OC | . | 3.9 | . | . | . | 8.0
O=C(NCc1ccco1)C(c1ccncc1)N(C(=O)Cc1cccs1)c1ccccc1 (configuration not stated) | i | 4.0 | 3.4 | i | -1.2 | 3.0
O=C(NCCc1ccco1)c1cc(COc2cccc(C(F)(F)F)c2)on1 | i | -1.9 | 0.0 | i | 10.3 | -3.0
C#Cc1cccc(Nc2nc(NCc3ccccc3OC)nc3ccsc23)c1 | . | 5.1 | . | . | . | 51.6*
Cc1nc(N2CCN(Cc3ccccc3)CC2)nc2c1C(=O)CC(C)C2 (configuration not stated) | i | 10.0 | 1.4 | i | -45.6 | -1.1
CCc1nc(NCCC(C)C)c(C#N)c2c1CCCC2 | i | 11.5 | 4.3 | i | 58.6* | 7.0
C#CCOCCOCCOCCNc1nc(N2CCN(C(=O)CCCCCCCCCCNC(=O)[C@H]([C@@H](C)CC)n3cc(CCCCCN)nn3)CC2)nc(N2CCN(C(=O)CCCCCCCCCCNC(=O)[C@H]([C@@H](C)CC)n3cc(CCCCN=C(N)N)nn3)CC2)n1 | i | . | . | -27.6* | . | .
CCOc1ccccc1C(=O)NCC(=O)OCCOc1cccc(Cl)c1 | i | -1.8 | -0.1 | i | 14.2 | 26.1
C=CCNC(=O)C1CC2Cn3c(nc4cc(C)c(C)cc43)C2N1C (configuration not stated) | i | -1.6 | -0.2 | i | 5.7 | 6.5
CC(C)(C)c1cc(C(=O)Nc2ccc(F)cc2)n(Cc2ccc(F)cc2)n1 | i | 2.1 | 12.6 | i | -49.0 | 64.8*
COc1ccc(NC(=O)Cc2c(SC)c3ccccc3n2Cc2ccccc2)cc1 | i | 3.9 | -2.4 | i | 60.5* | 9.0
Cc1sc2ncnc(SCC(=O)N3CCCC(C(F)(F)F)C3)c2c1C (configuration not stated) | i | 2.6 | -2.5 | i | 6.0 | -11.4
CC(C)(C)C(=O)/C(=C/c1ccc(Cl)cc1)n1cncn1 | i | -1.4 | 28.7 | i | 54.6* | -13.4
COc1ccc(C2CC(c3ccccc3)=NN2C(=O)CN2CCN(Cc3ccccc3)CC2)cc1 (configuration not stated) | i | 10.1 | -1.3 | i | -7.2 | 3.0
CSc1nc(-c2ccc(N(C)C)cc2)c(C#N)c(=O)n1C | i | -3.0 | 62.0* | i | -28.8 | -12.6
O=C(/C=C/Nc1ccccc1)c1ccc(Oc2ncccn2)cc1 | i | 43.0* | 1.0 | i | -37.3 | -29.0
CCOC(=O)c1sc2nccc(N(C)C)c2c1N=CNOCc1ccccc1 | i | 17.7 | -1.3 | i | 21.9 | 33.4
COC1=CC(=Cc2c(N)n3nc(CC(=O)N4CCOCC4)sc3nc2=O)C=C(OC)C1=O | i | 8.3 | 151.0* | i | -108.9 | -2.1
